# Results as given in ChEMBL document CHEMBL4145690, “Rational Design and Structure Validation of a Novel Peptide Inhibitor of the Adenomatous-Polyposis-Coli (APC)-Rho-Guanine-Nucleotide-Exchange-Factor-4 (Asef) Interaction” (J Med Chem, 2018).
# The source made the active and inactive calls. The calls are words filed in the database; no cut-off is given here. *1 amine or outer side, *2 acyl side, *3 side chain or, on linkers, in order; H or OH if unused. Where a SMILES comes first, the peptide text is derived from it. [ ]: non-standard residue; d: D form. The star is where a group is joined. X4 = O=C(C1(N[*:1])C[C@@H]2CC[C@H]1C2)[*:2]; X3 = O=C(c1cc2c(s1)CN([*:1])CC2)[*:2]; X2 = C=C(Br)C[C@H](N[*:1])C(=O)[*:2]; tBuAla = CC(C)(C)C[C@H](N)C(=O)O; hLeu = CC(C)CC[C@H](N)C(=O)O; Cbz = O=C(OCc1ccccc1)*
# What was measured:
# [1] = target: T1, Adenomatous polyposis coli protein (Homo sapiens, UniProt P25054); test: Binding affinity to His-tagged APC (unknown origin) by surface plasmon resonance assay
# T1 sequence (P25054 whole entry): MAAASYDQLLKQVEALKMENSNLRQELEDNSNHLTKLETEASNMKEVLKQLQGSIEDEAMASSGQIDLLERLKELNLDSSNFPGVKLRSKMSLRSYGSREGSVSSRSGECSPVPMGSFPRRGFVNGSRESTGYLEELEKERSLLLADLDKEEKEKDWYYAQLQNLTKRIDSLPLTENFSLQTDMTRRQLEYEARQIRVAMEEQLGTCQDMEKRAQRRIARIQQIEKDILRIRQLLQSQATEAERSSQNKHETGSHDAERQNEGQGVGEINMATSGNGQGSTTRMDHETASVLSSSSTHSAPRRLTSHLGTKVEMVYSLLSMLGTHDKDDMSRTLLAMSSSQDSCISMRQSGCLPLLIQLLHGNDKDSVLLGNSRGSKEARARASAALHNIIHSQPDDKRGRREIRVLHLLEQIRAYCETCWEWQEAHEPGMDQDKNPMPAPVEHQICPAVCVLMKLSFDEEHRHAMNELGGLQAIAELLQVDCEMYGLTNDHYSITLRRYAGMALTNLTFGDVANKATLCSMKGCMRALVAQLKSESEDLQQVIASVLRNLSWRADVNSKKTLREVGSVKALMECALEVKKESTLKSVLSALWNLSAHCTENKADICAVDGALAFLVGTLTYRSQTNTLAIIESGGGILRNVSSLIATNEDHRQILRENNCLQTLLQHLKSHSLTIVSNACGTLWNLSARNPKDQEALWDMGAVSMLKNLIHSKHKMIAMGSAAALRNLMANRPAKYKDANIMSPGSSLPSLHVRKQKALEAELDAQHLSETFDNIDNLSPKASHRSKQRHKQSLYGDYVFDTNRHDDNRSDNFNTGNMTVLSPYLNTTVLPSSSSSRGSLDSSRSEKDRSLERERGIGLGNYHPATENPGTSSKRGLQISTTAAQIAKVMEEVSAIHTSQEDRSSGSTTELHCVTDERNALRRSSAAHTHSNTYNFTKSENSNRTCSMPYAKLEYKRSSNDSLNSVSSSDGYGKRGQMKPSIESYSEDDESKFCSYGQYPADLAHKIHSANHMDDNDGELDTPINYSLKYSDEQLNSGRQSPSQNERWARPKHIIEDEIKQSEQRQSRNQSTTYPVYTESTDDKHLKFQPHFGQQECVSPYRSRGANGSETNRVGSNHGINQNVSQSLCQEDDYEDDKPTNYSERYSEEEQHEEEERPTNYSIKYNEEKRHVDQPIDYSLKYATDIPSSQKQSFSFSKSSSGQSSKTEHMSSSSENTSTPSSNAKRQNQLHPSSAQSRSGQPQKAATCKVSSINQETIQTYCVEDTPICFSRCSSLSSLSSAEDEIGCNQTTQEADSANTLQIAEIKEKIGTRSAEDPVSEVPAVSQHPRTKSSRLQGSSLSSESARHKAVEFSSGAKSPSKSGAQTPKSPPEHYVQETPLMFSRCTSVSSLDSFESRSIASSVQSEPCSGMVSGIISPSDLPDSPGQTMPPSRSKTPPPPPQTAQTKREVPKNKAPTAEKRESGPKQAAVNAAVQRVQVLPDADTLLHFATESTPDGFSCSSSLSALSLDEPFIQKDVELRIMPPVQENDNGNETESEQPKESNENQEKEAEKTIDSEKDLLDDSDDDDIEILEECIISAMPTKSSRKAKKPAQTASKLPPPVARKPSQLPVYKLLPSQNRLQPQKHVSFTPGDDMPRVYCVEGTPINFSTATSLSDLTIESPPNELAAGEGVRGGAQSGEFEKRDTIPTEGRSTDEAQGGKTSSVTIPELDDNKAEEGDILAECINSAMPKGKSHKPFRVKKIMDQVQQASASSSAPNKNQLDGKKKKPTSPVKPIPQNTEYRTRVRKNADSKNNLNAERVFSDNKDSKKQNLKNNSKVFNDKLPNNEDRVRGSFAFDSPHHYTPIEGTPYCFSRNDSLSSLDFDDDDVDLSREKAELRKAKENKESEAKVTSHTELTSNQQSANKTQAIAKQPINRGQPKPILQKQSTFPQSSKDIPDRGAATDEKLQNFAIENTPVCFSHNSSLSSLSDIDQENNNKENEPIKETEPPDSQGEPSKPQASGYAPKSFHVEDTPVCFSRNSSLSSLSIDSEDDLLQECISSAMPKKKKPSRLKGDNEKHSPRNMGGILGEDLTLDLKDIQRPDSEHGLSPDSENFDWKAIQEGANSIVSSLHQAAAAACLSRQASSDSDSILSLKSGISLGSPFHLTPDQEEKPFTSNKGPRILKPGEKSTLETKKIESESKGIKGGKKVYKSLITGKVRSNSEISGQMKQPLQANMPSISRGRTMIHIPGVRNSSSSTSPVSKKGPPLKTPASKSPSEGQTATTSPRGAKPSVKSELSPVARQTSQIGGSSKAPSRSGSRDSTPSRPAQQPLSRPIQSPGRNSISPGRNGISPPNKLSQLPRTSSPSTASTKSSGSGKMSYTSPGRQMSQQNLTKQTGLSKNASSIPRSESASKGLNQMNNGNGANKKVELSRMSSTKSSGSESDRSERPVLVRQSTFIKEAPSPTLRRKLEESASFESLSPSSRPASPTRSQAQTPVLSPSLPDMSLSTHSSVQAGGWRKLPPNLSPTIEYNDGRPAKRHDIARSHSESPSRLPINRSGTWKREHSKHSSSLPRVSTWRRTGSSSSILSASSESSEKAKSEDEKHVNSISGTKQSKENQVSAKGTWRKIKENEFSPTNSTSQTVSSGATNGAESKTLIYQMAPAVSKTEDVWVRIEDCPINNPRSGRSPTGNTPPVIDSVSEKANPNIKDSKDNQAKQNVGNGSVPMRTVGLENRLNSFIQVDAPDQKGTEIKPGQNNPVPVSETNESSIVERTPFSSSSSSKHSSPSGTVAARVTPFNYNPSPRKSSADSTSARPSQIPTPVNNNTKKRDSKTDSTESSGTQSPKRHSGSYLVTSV
# In short: (§1)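 His-APC amine-coupled to a CM5 chip (EDC/NHS; protein in 50 mM Hepes, 300 mM NaCl, 1 mM EDTA, pH 7.5); BSA reference cell. Peptides injected in 0.05 M Hepes pH 7.5 at 30 µL/min; dissociation 6 min; regeneration with glycine-HCl pH 2.0. Kinetic constants fitted to a 1:1 Langmuir model.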
# [2] = target: T1, Adenomatous polyposis coli protein; test: Binding affinity to APC (unknown origin) at 30 degC by ITC method
# In short: (§2)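 ITC in 50 mM HEPES pH 7.5, 300 mM NaCl, 1 mM EDTA at 30 °C. Titrations were repeated three times. Kd, ΔG, ΔH and −TΔS are averages of the three independent experiments. L/P ratio gives sites per APC.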
# [3] = target: T1, Adenomatous polyposis coli protein; test: Binding affinity to APC (unknown origin) at 37 degC by ITC method
# In short: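 ITC at 37 °C in 50 mM HEPES pH 7.5, 300 mM NaCl, 1 mM EDTA. Titrations were repeated three times.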
# [4] = target: T1, Adenomatous polyposis coli protein; test: Binding affinity to His-tagged APC (unknown origin) assessed as dissociation constant by surface plasmon resonance assay; in short: as §1
# [5] = target: T1, Adenomatous polyposis coli protein; test: Binding affinity to His-tagged APC (unknown origin) assessed as residence time by surface plasmon resonance assay; in short: as §1
# [6] = target: T2, APC/Asef (Homo sapiens) (UniProt P25054+Q9NR80); test: Inhibition of Flag-APC (303 to 876 residues) (unknown origin) /HA-Asef (170 to 632 residues) (unknown origin) interaction expressed in HEK293T cell lysates at 10 uM incubated for 2 hrs by coimmunoprecipitation assay
# In short: (§3)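 HEK293T cells co-transfected with Flag-APC (303–876) and HA-Asef (170–632); lysed in RIPA after 24 h and lysate cleared. Supernatant incubated with compound (2 or 10 µM) or DMSO for 2 h at 4 °C, then anti-FLAG M2 gel overnight at 4 °C. Beads washed and proteins analysed by western blot (anti-HA, anti-Flag), single experiment.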
# [7] = target: T1, Adenomatous polyposis coli protein; test: Binding affinity to APC protein (303 to 739 residues) (unknown origin) incubated for 60 mins followed by probe addition and measured after 60 mins by competitive fluorescence polarization assay
# In short: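 Peptide in DMSO preincubated with protein 60 min at room temperature with shaking; probe added, then 60 min more. Controls: blank, tracer only, complex only. IC50 from dose-response curves, mean of three independent experiments.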
# [8] = target: T1, Adenomatous polyposis coli protein; test: Binding affinity to His-tagged APC (unknown origin) assessed as association constant by surface plasmon resonance assay; in short: as §1
# [9] = target: T1, Adenomatous polyposis coli protein; test: Binding affinity to APC (unknown origin) assessed as induction of blue shifts in fluorescence for APC-compound complexes at 35 uM incubate fro 30 mins by tryptophan fluorescence measurements assay
# In short: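 APC protein (5 µM) alone or with peptide at 35 µM in 50 mM Hepes pH 7.5, 300 mM NaCl, 1 mM EDTA, 50 µL. Incubated 30 min at room temperature with gentle shaking. Tryptophan excited at 280 nm; emission scanned 300–500 nm. Run in triplicate.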
# [10] = target: T1, Adenomatous polyposis coli protein; test: Reversible binding affinity to His-tagged APC (unknown origin) by surface plasmon resonance assay; in short: as §1
# [11] = target: T1, Adenomatous polyposis coli protein; test: Binding affinity to APC (unknown origin) assessed as association constant at 30 degC by ITC method; in short: as §2
# [12] = target: T1, Adenomatous polyposis coli protein; test: Binding affinity to APC (unknown origin) assessed as intramolecular hydrogen bond formation by 1H nuclear magnetic resonance based hydrogen-deuterium-exchange assay
# [13] = target: T2, APC/Asef (Homo sapiens); test: Inhibition of Flag-APC (303 to 876 residues) (unknown origin) /HA-Asef (170 to 632 residues) (unknown origin) interaction expressed in HEK293T cell lysates incubated for 2 hrs by coimmunoprecipitation assay; in short: as §3
smiles,measurement,setting,value
CC(C)C[C@H](NC(=O)[C@H](C)NC(=O)[C@H](CCC(=O)O)NC(=O)CNC(=O)[C@H](C)NC(=O)OCc1ccccc1)C(=O)N[C@@H](Cc1ccc(O)cc1)C(=O)N[C@@H](CCC(=O)O)C(N)=O (Cbz-AGEALYE-NH2),Kd,[1],0.43 µM
same,Kd,[2],0.21 µM
same,Kd,[3],1.8 µM
same,K,[4],8.2 ×10⁻² /s
same,TIME,[5],0.00333 h
same,inhibition,[6],Active
same,IC50,[7],1.09 µM
same,K,[8],1.92 ×10⁵ /M/s
same,Activity,[9],Active
same,Activity,[10],Dose-dependent effect
same,K,[11],4.71 ×10⁶ /M
CC(C)C[C@H](NC(=O)[C@H](CO)NC(=O)[C@H](CCC(=O)O)NC(=O)CNC(=O)[C@H](C)NC(=O)OCc1ccccc1)C(=O)N[C@@H](Cc1ccc(O)cc1)C(=O)N[C@@H](CCC(=O)O)C(N)=O (Cbz-AGESLYE-NH2),Kd,[1],0.22 µM
same,Kd,[2],0.012 µM
same,Kd,[3],0.21 µM
same,K,[4],6.7 ×10⁻² /s
same,TIME,[5],0.00417 h
same,IC50,[7],0.25 µM
same,Activity,[12],Active
same,K,[8],3.05 ×10⁵ /M/s
same,Activity,[9],Active
same,inhibition,[10],Dose-dependent effect
same,inhibition,[13],Dose-dependent effect
same,K,[11],8.21 ×10⁷ /M
C=C(Br)C[C@H](NC(=O)[C@H](CO)NC(=O)[C@H](CCC(=O)O)NC(=O)CNC(=O)[C@H](C)NC(=O)OCc1ccccc1)C(=O)N[C@@H](Cc1ccc(O)cc1)C(=O)N[C@@H](CCC(=O)O)C(N)=O (Cbz-AGES[X2]YE-NH2),IC50,[7],1.82 µM
C[C@H](NC(=O)OCc1ccccc1)C(=O)NCC(=O)N[C@@H](CCC(=O)O)C(=O)N[C@@H](CO)C(=O)NC1(C(=O)N[C@@H](Cc2ccc(O)cc2)C(=O)N[C@@H](CCC(=O)O)C(N)=O)C[C@@H]2CC[C@H]1C2 (some centres undefined) (Cbz-AGES[X4]YE-NH2),IC50,[7],128 µM
CC(C)CC[C@H](NC(=O)[C@H](CO)NC(=O)[C@H](CCC(=O)O)NC(=O)CNC(=O)[C@H](C)NC(=O)OCc1ccccc1)C(=O)N[C@@H](Cc1ccc(O)cc1)C(=O)N[C@@H](CCC(=O)O)C(N)=O (Cbz-AGES[hLeu]YE-NH2),IC50,[7],0.84 µM
C[C@H](NC(=O)OCc1ccccc1)C(=O)NCC(=O)N[C@@H](CCC(=O)O)C(=O)N[C@@H](CO)C(=O)N[C@@H](CC(C)(C)C)C(=O)N[C@@H](Cc1ccc(O)cc1)C(=O)N[C@@H](CCC(=O)O)C(N)=O (Cbz-AGES[tBuAla]YE-NH2),IC50,[7],1.78 µM
CC(C)C[C@H](NC(=O)[C@H](Cc1ccc(O)cc1)NC(=O)[C@H](CCC(=O)O)NC(=O)CNC(=O)[C@H](C)NC(=O)OCc1ccccc1)C(=O)N[C@@H](Cc1ccc(O)cc1)C(=O)N[C@@H](CCC(=O)O)C(N)=O (Cbz-AGEYLYE-NH2),IC50,[7],5.46 µM
C[C@H](NC(=O)OCc1ccccc1)C(=O)NCC(=O)N[C@@H](CCC(=O)O)C(=O)N1CCc2cc(C(=O)N[C@@H](Cc3ccc(O)cc3)C(=O)N[C@@H](CCC(=O)O)C(N)=O)sc2C1 (Cbz-AGE[X3]YE-NH2),Kd,[7],Not Active
